In ChEMBL document CHEMBL1145084, “Polymer-assisted solution-phase library synthesis and crystal structure of alpha-ketothiazoles as tissue factor VIIa inhibitors” (J Med Chem, 2003) one finds IC50 and Selectivity data, which are given here for 7 molecules.

For assay [1], the target named is Prothrombin (Homo sapiens, UniProt P00734). Briefly: Inhibitory activity against thrombin (IIa). The essentials:
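Human thrombin (0.28 nM) with H-D-Phe-Pip-Arg-p-nitroaniline (0.06 mM) in 50 mM Tris-HCl pH 8.0, 100 mM NaCl, 0.1% BSA. Immediate background read at 405 nm, then 60 min at room temperature before measuring p-nitroaniline release rate at 405 nm. Seven concentrations in duplicate; % inhibition versus control; IC50 by four-parameter logistic regression.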

Assay [2] has as its target Coagulation factor X (Homo sapiens, UniProt P00742). Briefly: Inhibitory activity against coagulation factor X. The essentials:
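Human Factor Xa (0.3 nM) with chromogenic substrate S-2765 (0.15 mM) in 50 mM Tris-HCl pH 8.0, 100 mM NaCl, 0.1% BSA. A405 background read taken at once, then 60 min at room temperature, then p-nitroaniline release rate at 405 nm. Duplicates at seven concentrations; % inhibition versus control; IC50 from four-parameter logistic fit, averaged over the duplicates.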

Assay [3] has as its target T1, Coagulation factor VII (Homo sapiens, UniProt P08709).
T1 sequence (P08709 whole entry): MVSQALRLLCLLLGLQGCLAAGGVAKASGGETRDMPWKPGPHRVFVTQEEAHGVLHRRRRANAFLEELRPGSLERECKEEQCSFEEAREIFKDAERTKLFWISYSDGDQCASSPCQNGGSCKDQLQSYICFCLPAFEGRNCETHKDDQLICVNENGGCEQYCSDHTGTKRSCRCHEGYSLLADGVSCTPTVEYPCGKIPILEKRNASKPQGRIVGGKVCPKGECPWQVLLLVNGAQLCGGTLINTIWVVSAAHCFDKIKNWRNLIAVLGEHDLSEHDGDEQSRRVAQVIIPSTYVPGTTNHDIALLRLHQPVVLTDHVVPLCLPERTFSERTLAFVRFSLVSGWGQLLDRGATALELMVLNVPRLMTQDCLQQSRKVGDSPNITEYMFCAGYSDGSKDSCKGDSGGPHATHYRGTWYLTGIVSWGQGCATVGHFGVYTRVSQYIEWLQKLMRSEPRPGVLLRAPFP
Nature of the assay: Inhibitory activity against tissue coagulation factor VII. The essentials: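 Complex of recombinant soluble tissue factor (100 nM) and recombinant human Factor VIIa (2 nM). Substrate N-methylsulfonyl-D-Phe-Gly-Arg-p-nitroaniline at 0.4 mM in 5 mM CaCl2, 50 mM Tris-HCl pH 8.0, 100 mM NaCl, 0.1% BSA. Background A405 read first; after 60 min at room temperature, hydrolysis rate read at 405 nm. Duplicates at seven concentrations; IC50 is the duplicate average.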

Assay [4] concerns the target Thrombin and coagulation factor VII (Homo sapiens) (UniProt P00734+P08709). Briefly: Selectivity for coagulation factor VIIa over thrombin IIa. Format: protein assay.

Each structure is given as a SMILES string.

Sequence of Coagulation factor X (P00742 41-179 limits assumed): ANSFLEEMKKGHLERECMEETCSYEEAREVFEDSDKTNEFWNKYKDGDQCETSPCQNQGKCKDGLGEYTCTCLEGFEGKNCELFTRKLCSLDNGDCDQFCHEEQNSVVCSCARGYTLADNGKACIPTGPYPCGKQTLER
Sequence of Coagulation factor X (P00742 235-488 limits assumed): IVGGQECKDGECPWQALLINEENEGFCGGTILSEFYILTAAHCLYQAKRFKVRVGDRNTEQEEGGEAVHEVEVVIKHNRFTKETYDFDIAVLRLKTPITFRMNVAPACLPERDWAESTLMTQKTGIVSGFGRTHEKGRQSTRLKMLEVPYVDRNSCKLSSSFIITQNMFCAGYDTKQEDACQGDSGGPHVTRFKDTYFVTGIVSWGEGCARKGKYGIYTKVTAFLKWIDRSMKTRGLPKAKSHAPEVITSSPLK

For the molecule `N=C(N)NCCC[C@H](NC(=O)[C@H](Cc1ccc(Br)cc1)NC(=O)[C@@H](Cc1ccccc1)NS(=O)(=O)Cc1ccccc1)C(=O)c1nccs1`, the IC50 stood at 3190 nM in assay [1], 380 nM in assay [2] and 760 nM in assay [3]. This molecule also returned a Selectivity in assay [4] of 4.

In the case of `N=C(N)NCCC[C@H](NC(=O)[C@H](COCc1ccccc1)NC(=O)[C@@H](Cc1ccccc1)NS(=O)(=O)Cc1ccccc1)C(=O)c1nccs1`, the IC50 in assay [1] came to 9890 nM; in assay [2] it was 310 nM; in assay [3], 1530 nM. The molecule also had a Selectivity in assay [4] of 6.

In the case of `Cc1cccc(C)c1C[C@H](NC(=O)[C@@H](Cc1ccccc1)NS(=O)(=O)Cc1ccccc1)C(=O)N[C@@H](CCCN=C(N)N)C(=O)c1nccs1`, the IC50 in assay [1] came to 28100 nM; in assay [2], 2770 nM; in assay [3] it was 700 nM. For the same molecule, the Selectivity in assay [4] came to 40.

As to `N=C(N)NCCC[C@H](NC(=O)[C@H](CC1CC1)NC(=O)[C@@H](Cc1ccccc1)NS(=O)(=O)Cc1ccccc1)C(=O)c1nccs1`, the half-maximal inhibitory concentration (IC50) stood at 9200 nM in assay [1], 2120 nM in assay [2] and 820 nM in assay [3]. This molecule also registered a Selectivity in assay [4] of 11.

As to `N=C(N)NCCC[C@H](NC(=O)[C@H](Cc1csc2ccccc12)NC(=O)[C@@H](Cc1ccccc1)NS(=O)(=O)Cc1ccccc1)C(=O)c1nccs1`, the results for the IC50 in assay [1], in assay [2] and in assay [3] were 15400 nM, 150 nM and 500 nM, respectively. The Selectivity in assay [4] is 3.

`CS(=O)(=O)CC[C@H](NC(=O)[C@@H](Cc1ccccc1)NS(=O)(=O)Cc1ccccc1)C(=O)N[C@@H](CCCN=C(N)N)C(=O)c1nccs1`: the IC50 in assay [1] turned out to be 12900 nM; in assay [2] it was 2000 nM; in assay [3], 13700 nM. The Selectivity in assay [4] stood at 1.

Take `N=C(N)NCCC[C@H](NC(=O)[C@H](Cc1cc(F)cc(F)c1)NC(=O)[C@@H](Cc1ccccc1)NS(=O)(=O)Cc1ccccc1)C(=O)c1nccs1`: the half-maximal inhibitory concentration (IC50) in assay [1] amounted to 6820 nM; in assay [2], 180 nM; in assay [3], 190 nM. In assay [4], this molecule displayed a Selectivity of 36.
